From ChEMBL document CHEMBL4177574, “A novel class of Plasmodial ClpP protease inhibitors as potential antimalarial agents” (Bioorg Med Chem, 2017)
The source made the active and inactive calls. The calls are words filed in the database; no cut-off is given here. Where a SMILES comes first, the peptide text is derived from it. The star is where a group is joined. Cbz = O=C(OCc1ccccc1)*; OBn = c1ccc(CO*)cc1

Assays:
[1] = Inhibition of recombinant Plasmodium falciparum ClpP expressed in Escherichia coli BL21(DE3) using Suc-LLVY-AMC substrate incubated for 3 to 6 hrs by fluorimetric assay
How it was run: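 The protease domain of PfClpP (aa 168–370) was His-tagged in pET28a, expressed in E. coli BL21(DE3) with 1 mM IPTG at 37 °C for 3–4 h, Ni-NTA purified and BCA quantified. Assay used 13 µM enzyme in 0.1 M sodium acetate pH 7.0 with 1.0 mM DTT and 50 µM Suc-LLVY-AMC final. AMC fluorescence (ex 355/em 460) was followed continuously for 3–6 h at RT; IC50 by curve fitting.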

Plasmodium falciparum [2] = experiment: Antimalarial activity against Plasmodium falciparum 3D7 assessed as inhibition of parasite growth incubated for 96 hrs in presence of 4% haematocrit by SYBR green dye based assay; type: functional, organism-based
How it was run: (§1)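 P. falciparum 3D7 in RPMI with 0.5% albumax at 4% haematocrit, sorbitol-synchronized, starting parasitaemia ~1%. Compound added at final 0–100 µM, with DMSO in control wells. Growth ran 96 h and was read by SYBR green DNA-dye fluorescence. Triplicate wells, experiment repeated twice; IC50 derived from these.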

Plasmodium falciparum [3] = experiment: Antimalarial activity against Plasmodium falciparum 3D7 assessed as reduction in mature schizonts formation after 60 hrs post infection; type: functional, organism-based
Plasmodium falciparum [4] = experiment: Effect on apicoplast development in ACP-GFP expressing Plasmodium falciparum D10 at 10 uM measured during first cycle by DAPI dye based confocal laser-scanning microscopy; type: functional, organism-based
How it was run: (§2)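 D10 ACP-GFP parasites were grown like 3D7 with 100 nM pyrimethamine, and ring stages (8–10 hpi) were treated with compound. Parasites were sampled at 36/40 hpi and 72 hpi, DAPI-stained at 2 µg/mL final for 30 min at 37 °C, and imaged by confocal microscopy for apicoplast GFP morphology.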

Plasmodium falciparum [5] = experiment: Inhibition of apicoplast development in ACP-GFP expressing Plasmodium falciparum D10 at 10 uM measured during second cycle by DAPI dye based confocal laser-scanning microscopy; type: functional, organism-based; how it was run: as §2
Plasmodium falciparum [6] = experiment: Inhibition of apicoplast growth in ACP-GFP expressing Plasmodium falciparum D10 at 10 uM measured during second cycle by DAPI dye based confocal laser-scanning microscopy; type: functional, organism-based; how it was run: as §2
Plasmodium falciparum [7] = experiment: Inhibition of apicoplast development in ACP-GFP expressing Plasmodium falciparum D10 assessed as induction of round stump-like structures at 10 uM measured at 72 hrs post dose by DAPI dye based confocal laser-scanning microscopy; type: functional, organism-based; how it was run: as §2
Plasmodium falciparum [8] = experiment: Inhibition of apicoplast development in ACP-GFP expressing Plasmodium falciparum D10 assessed as induction of round stump-like structures at 10 uM measured at 90 to 96 hrs post dose by DAPI dye based confocal laser-scanning microscopy; type: functional, organism-based
Plasmodium falciparum [9] = experiment: Effect on nuclear division in ACP-GFP expressing Plasmodium falciparum D10 apicoplast at 10 uM measured at 96 hrs post dose by DAPI dye based confocal laser-scanning microscopy; type: functional, organism-based
HeLa = experiment: Cytotoxic activity against human HeLa cells assessed as reduction in cell viability incubated for 48 hrs by MTT assay
[10] = Ratio of IC50 for inhibition of recombinant Plasmodium falciparum ClpP expressed in Escherichia coli BL21(DE3) to IC50 for antimalarial activity against Plasmodium falciparum 3D7
Plasmodium falciparum [11] = experiment: Antimalarial activity against Plasmodium falciparum 3D7 assessed as inhibition of parasite growth at 100 uM incubated for 96 hrs in presence of 4% haematocrit by SYBR green dye based assay; type: functional, organism-based; how it was run: as §1
[12] = Plasmodium falciparum, 3D7, 96 h, read-out: IC50

IC50 [1] | SMILES | Ki [1] | IC50 (Plasmodium falciparum [2]) | IC50 (Plasmodium falciparum [2]; [12]) | Ki ([1]; read-out: Ki) | other results
> 100 µM | CCCc1cc(=O)oc2cc(OCC(=O)N[C@@H](CSCc3ccccc3)C(=O)O)ccc12 | Not Active | Not Active |  |  | 
> 100 µM | CCN(CC)c1ccc(C(=O)CSc2ncc(C(=O)NCCCc3ccccc3)c(=O)n2Cc2ccccc2)cc1 | Not Active |  | 9.2 µM |  | 
34.7 µM | COc1ccc(C(=O)CSc2nc(C)cc(SCC(=O)NNC(=O)Cc3ccccc3)n2)cc1 |  |  | 11.8 µM | 14.2 µM | 
> 100 µM | COc1cccc(NC(=O)CSc2nc3sc4c(c3c(=O)n2CCc2ccccc2)CC(C(C)C)OC4)c1 (stereo unspecified) | Not Active | Not Active |  |  | 
10.5 µM | O=C(NCCCc1ccccc1)c1cnc(SCCN2CCOCC2)n(Cc2ccccc2)c1=O |  |  | 9 µM | 2.3 µM | Activity (Plasmodium falciparum [3]): Active; Activity (Plasmodium falciparum [4]): inactive; inhibition (Plasmodium falciparum [5]): Active; growth inhibition (GI) (Plasmodium falciparum [6]): Active; Activity (Plasmodium falciparum [7]): Active; Activity (Plasmodium falciparum [8]): Active; Activity (Plasmodium falciparum [9]): inactive; IC50 (HeLa): > 5000 µM
45 µM | COc1ccc(C(=O)CSc2ncc(C(=O)NCCCc3ccccc3)c(=O)n2Cc2ccccc2)cc1 |  |  | 2.4 µM | 18 µM | Ratio IC50 [10]: 20
> 100 µM | N#Cc1ccc(C(=O)CSc2ncc(C(=O)NCCCc3ccccc3)c(=O)n2Cc2ccccc2)cc1 | Not Active |  | 13.7 µM |  | 
26 µM | Cc1cc(SCC(=O)NNC(=O)Cc2ccccc2)nc(SCC(=O)c2ccccc2)n1 |  |  | 75 µM | 11 µM | 
30 µM | CCc1nnc(NC(=O)CSc2nnc(-c3cc4ccccc4cc3O)n2CCOC)s1 |  |  | 27 µM | 12.1 µM | 
72.6 µM | O=C(CSc1ncc(C(=O)NCCCc2ccccc2)c(=O)n1Cc1ccccc1)NNC(=O)Cc1ccccc1 |  | Not Active |  | 29.5 µM | inhibition (Plasmodium falciparum [11]): inactive
46 µM | O=C(NCCCc1ccccc1)c1cnc(SCC(=O)N2CCOCC2)n(Cc2ccccc2)c1=O |  |  | 11.7 µM | 18.8 µM | 
37.4 µM | Cc1cc(SCC(=O)NNC(=O)Cc2ccccc2)nc(SCC(=O)c2ccc(C#N)cc2)n1 |  |  | 12.4 µM | 15.3 µM | 
24 µM | O=C(CSc1ncc(C(=O)NCCCc2ccccc2)c(=O)n1Cc1ccccc1)c1ccccc1 |  |  | 20 µM | 10 µM | 
28.3 µM | CCN(CC)c1ccc(C(=O)CSc2nc(C)cc(SCC(=O)NNC(=O)Cc3ccccc3)n2)cc1 |  |  | 12.1 µM | 11.6 µM | 
> 100 µM | CC(C)C1Cc2c(sc3nc(SCC(=O)NCc4ccccc4)n(CCc4ccccc4)c(=O)c23)CO1 (stereo unspecified) | Not Active | Not Active |  |  | 
23 µM | CC(CCc1ccccc1)NC(=O)CSc1nc2sc3c(c2c(=O)n1CCc1ccccc1)CC(C(C)C)OC3 (stereo unspecified) |  |  | 25 µM | 9 µM | 
58.3 µM | CCOC(=O)CSc1ncc(C(=O)NCCCc2ccccc2)c(=O)n1Cc1ccccc1 |  |  | 15.9 µM | 23.8 µM | 
53 µM | O=C(CSc1ncc(C(=O)NCCCc2ccccc2)c(=O)n1Cc1ccccc1)c1ccc(O)cc1 |  |  | 9.2 µM | 21.6 µM | 

The next lines start with the compound.

SMILES | IC50 [1] | Ki [1] | IC50 (Plasmodium falciparum [2]) | IC50 (Plasmodium falciparum [2]; [12]) | Ki ([1]; read-out: Ki) | other results
CCc1ccc(CSc2ncc(Cl)c(C(=O)NCCC(=O)Nc3ccc(Cl)cc3)n2)cc1 | > 100 µM | Not Active | Not Active |  |  | 
O=C(NCCCc1ccccc1)c1cnc(SCCN2CCOCC2)[nH]c1=O | 44 µM |  |  | 22 µM | 18 µM | 
CCOC(=O)c1cnc(SCCN2CCOCC2)n(CC(=O)c2ccccc2)c1=O | 40 µM |  |  | 19 µM | 16 µM | 
O=C(CNC(=O)OCc1ccccc1)N[C@@H](CCC(=O)OCc1ccccc1)C(=O)OCc1ccccc1 (Cbz-Gly-Glu(OBn)-OBn) | > 100 µM | Not Active | Not Active |  |  | 
COc1ccc(CNC(=O)C(=O)N/N=C/c2ccc(CNS(=O)(=O)c3ccc(Br)cc3)o2)cc1 | > 100 µM | Not Active | Not Active |  |  | 
CCOC(=O)c1cnc(SCC(=O)NNC(=O)Cc2ccccc2)[nH]c1=O | 42 µM |  |  | 82.5 µM | 17 µM | 
O=C(CSc1nc(SCC(=O)NCc2ccco2)nc(SCC(=O)NCc2ccco2)n1)NCc1ccco1 | 92 µM |  | Not Active |  | 38 µM | 
O=C(O)c1cnc2n(c1=O)CC(c1ccccc1)=C(CN1CCOCC1)S2 | > 100 µM | Not Active |  | 11 µM |  | 
CCOC(=O)c1cnc(SCCN2CCOCC2)[nH]c1=O | > 100 µM | Not Active | Not Active |  |  | 
Cc1cc(SCC(=O)NNC(=O)Cc2ccccc2)nc(SCCN2CCOCC2)n1 | 30.3 µM |  |  | 14.4 µM | 12.3 µM | 
CCCOc1ccc(-c2nn(-c3ccccc3)cc2/C=C2\SC(=S)N(CCc3ccccc3)C2=O)cc1F | > 100 µM | Not Active | Not Active |  |  | 
Cc1cc(SCC(=O)NNC(=O)Cc2ccccc2)nc(SCC(=O)N2CCOCC2)n1 | 28.8 µM |  |  | 17.3 µM | 11.8 µM | 
O=C(COc1ccccc1)Nc1cc(NC(=O)COc2ccccc2)cc(C(=O)Nc2nccs2)c1 | 88 µM |  | Not Active |  | 36 µM | 
CCCCOc1ccc(-c2nn(-c3ccccc3)cc2/C=C(\C#N)C(=O)NCc2ccco2)c(C)c1 | > 100 µM | Not Active | Not Active |  |  | 
